Assay results as given in PMC10413622 (Nuclear medicine and biology, 2022).
“Also recorded” adds a separate entry of the source.

Key:
[1] = In vitro human plasma stability of radiotracer; assay type: in vitro ADME; details: 37 °C, HPLC
Outline: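 Formulated radiotracer (46 μCi) was mixed into human plasma, with aliquots held at 37 °C. Aliquots were quenched at 0, 5, 15, 30 and 60 min with ice-cold MeCN and centrifuged at 12,500g for 10 min. Supernatant went to radio-HPLC (C18, 70–95% MeCN with 0.1% TFA over 15 min). Controls of tracer without plasma were run at 0 and 60 min.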

[2] = Stability of radiotracer in formulation; assay type: physicochemical
[3] = Dynamic PET/CT imaging in mice; assay type: in vivo, mouse
Outline: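 Subjects were female C57BL/6 wild-type mice aged 3 months and one male P2Y12R total-KO mouse (C57BL/6 background, 11 months), under isoflurane (2–3.5% induction, 1–2.5% maintenance). Tracer was given by tail vein at 300 μCi, formulated in saline with 10% ethanol. Imaging was 60 min list-mode dynamic PET (4×15 s, 4×1 min, 11×5 min), OSEM-3D with scatter and attenuation correction, then CT. ROIs were applied to dynamic data to give TACs in %ID/g.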

[4] = MicroPET imaging in rhesus macaque; assay type: in vivo; details: rhesus macaque n = 1, i.v. bolus, 60 min dynamic scan
Outline: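 One mature female rhesus monkey (9.36 kg) was anaesthetised with Telazol, intubated, and maintained on isoflurane, with a hind-limb venous catheter and head secured. Tracer 4.90 mCi was given as a bolus over 1 min. The brain was imaged for 60 min (5×1, 2×2.5, 2×5, 4×10 min frames), with attenuation and scatter correction and 3D MAP reconstruction. A whole-brain volumetric ROI drawn on the summed image gave the TAC.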

[5] = mouse, in vivo, 1 h
P2Y12R = details: read-out: IC50 (affinity); cited from earlier work
Caco-2 cells = assay: Caco-2 permeability assay; assay type: in vitro ADME; details: 10 μM, pH 7.4, 2 h
Outline: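 Caco-2 cells grown in DMEM under 5% CO₂, seeded at 5 × 10⁵/well on polycarbonate filter inserts and differentiated 21 ± 4 days. Test compound at 10 μM final in HBSS with 25 mM HEPES, pH 7.4, 37 °C, added donor side. A→B and B→A runs were done with and without elacridar. Receiver was sampled over 2 h and donor at 0 and 2 h, then analysed by LC-MS/MS. Papp = […]/(A × C₀,donor) × 10⁶.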

[6] = determined at pH 6.8; cited from earlier work
[7] = Microsome stability assay; assay type: in vitro ADME, mouse; details: 1 μM test compound, NADPH, 37 °C
Outline: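 Mouse liver microsomes in 100 mM K₃PO₄ pH 7.4 with 10 mM MgCl₂ and 1 μM test compound were pre-incubated 10 min at 37 °C. Reactions were started with 1 mM NADPH. They were quenched at 0, 10, 20 and 40 min with stop solution in acetonitrile, centrifuged at 4000g for 20 min, diluted in 0.1% formic acid and quantified by LC-MS/MS.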

[8] = test system: other purinergic receptors; details: cited from earlier work
[9] = mice, i.v., 5 min post injection

Row | intact tracer after incubation in human serum ([1]; 60 min incubation) [%] | intact tracer after incubation in formulation ([2]; 90 min in formulation (saline with 10% ethanol)) [%] | time stable in formulation and resistant to radiolysis ([2]; post end-of-synthesis) [min] | CNS uptake in P2Y12R knockout mouse (PET) ([3]; P2Y12R total KO male mouse n = 1, 60 min dynamic scan) | brain uptake (PET) [3, 9] [%ID/g] | liver uptake (PET) [3, 9] [%ID/g] | brain peak uptake (PET) ([3]; naïve wild-type mice n = 3, i.v., 15 s post injection) [%ID/g] | peak brain uptake (PET) [4] [SUV] | ex vivo biodistribution, blood [5] | ex vivo biodistribution, brain [5] | ex vivo biodistribution, liver [5] [%ID/g] | Caco-2 efflux ratio BA/AB (Caco-2 cells) | Caco-2 apparent permeability AB (Caco-2 cells; A→B) | half-life in mouse liver microsomes [7] [min] | Compound | loss of parent / radio-metabolites in human plasma ([1]; 0-60 min incubation) | IC50 (P2Y12R) [µM] | logD [6] | selectivity for P2Y12R over other purinergic receptors [8]
1 | > 99 | > 99 | > 90 | no CNS uptake | 0.55 ± 0.37 | 58.28 ± 18.75 | 3.46 ± 2.0 | 0.37 | 0.9% ± 0.40 %ID/g | 0.02% ± 0.01 %ID/g | 106 ± 29.70 | – | – | – | CCOC(=O)c1cc([11C]#N)c(N2CCC(C(=O)NS(=O)(=O)Cc3ccccc3)CC2)nc1C [[^11C]AZD1283] | no loss of parent or detection of radio-metabolites; also recorded: no loss of parent tracer or appearance of radio-metabolites | – | – | –
2 | – | – | – | – | – | – | – | – | – | – | – | 5.3 | 4.48 | 37 | CCOC(=O)c1cc(C#N)c(N2CCC(C(=O)NS(=O)(=O)Cc3ccccc3)CC2)nc1C [AZD1283] | – | 0.011 | 2.8 | selective for P2Y12R over other purinergic receptors
